Assay results reported in PubChem BioAssay AID492951 (Molecular Libraries Program, Specialized Chemistry Center, …, 2010).
Activity calls are given as the source filed them.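 How the source made its calls: active means inhibition above 10%; inactive means the rest.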

Target: Hexokinase-4 (Homo sapiens) (UniProt P35557)
Experiment: hGlck enzyme activity off-target inhibitors – biochemical, recombinant hGlck, counter-screen for TbHK1 inhibitor project (AID 492951)
Conditions: G6PDH-coupled NADH absorbance 340 nm, at 10 µM
Method in brief: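 Test system: purified recombinant human glucokinase (HK4) with G6PDH coupling enzyme / Reagent: 20 mM glucose as reaction starter, plus 1 mM ATP / Timing: 10 min room-temperature compound-enzyme preincubation before glucose addition / Measured by: A340 of NADH / Repeats: three replicates per compound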

Sequence of Hexokinase-4 (Homo sapiens) (P35557 whole entry, looked up): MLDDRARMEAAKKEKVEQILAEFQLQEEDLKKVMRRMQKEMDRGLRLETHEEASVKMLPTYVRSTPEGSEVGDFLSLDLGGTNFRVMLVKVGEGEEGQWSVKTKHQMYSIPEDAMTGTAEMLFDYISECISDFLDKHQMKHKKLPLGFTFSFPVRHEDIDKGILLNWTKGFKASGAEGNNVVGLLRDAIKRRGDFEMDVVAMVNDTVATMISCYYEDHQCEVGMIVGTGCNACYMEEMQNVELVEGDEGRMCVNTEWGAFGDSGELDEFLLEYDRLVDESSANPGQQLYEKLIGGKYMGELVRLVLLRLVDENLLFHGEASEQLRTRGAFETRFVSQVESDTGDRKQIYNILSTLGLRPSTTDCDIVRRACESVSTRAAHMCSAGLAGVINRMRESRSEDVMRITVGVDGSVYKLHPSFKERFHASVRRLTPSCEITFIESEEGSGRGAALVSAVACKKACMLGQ

Row | SMILES | outcome
1 | O=c1ccsn1-c1ccccc1 | inactive
2 | O=C1CCN(C(=O)Nc2cc(Cl)ccc2C(=O)O)CC1 | inactive
